Experimental data published in ChEMBL document CHEMBL1132408, “Novel lipoamino acid- and liposaccharide-based system for peptide delivery: application for oral administration of tumor-selective somatostatin analogues” (J Med Chem, 1999).

What was measured:
Format in all cases: functional, Homo sapiens
[1] = system: Faza 967 cell clone 2/T1; experiment: The compound was tested in vitro for antiproliferative activity against Faza 967 clone2/T1 tumor cell lines; design: concentration or dose not given beside the values
[2] = system: HT-29; experiment: The compound was tested in vitro for antiproliferative activity against HT-29 tumor cell lines; design: concentration or dose not given beside the values
How it was run: (§1)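 Human tumor cell lines were exposed to the conjugates for 24 h at 50 µg/mL. Surviving cells converted the tetrazolium salt MTT to formazan, and OD was read at 570 nm. Values are percent inhibition relative to untreated cells (0%), given as the mean ± SD of at least three parallels. The methods also list 20, 50 and 100 µg/mL and 24 or 48 h exposures.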

[3] = system: A2058; experiment: The compound was tested in vitro for antiproliferative activity against A2058 tumor cell lines; design: concentration or dose not given beside the values; how it was run: as §1
[4] = system: Faza 967 clone 2; experiment: The compound was tested in vitro for antiproliferative activity against Faza 967 clone2 tumor cell lines; design: concentration or dose not given beside the values
[5] = system: SW-620; experiment: The compound was tested in vitro for antiproliferative activity against […] tumor cell lines; how it was run: as §1
[6] = system: A-431; experiment: (§2) The compound was tested in vitro for antiproliferative activity against A431 tumor cell lines; how it was run: as §1
[7] = system: PC-3; experiment: The compound was tested in vitro for antiproliferative activity against PC3 tumor cell lines; how it was run: as §1
[8] = system: A-431; experiment: as §2; design: concentration or dose not given beside the values; how it was run: as §1

SMILES | Inhibition [1] [%] | Inhibition [2] [%] | Inhibition [3] [%] | Inhibition [4] [%] | Inhibition [5] [%] | Inhibition [6] [%] | Inhibition [7] [%] | Inhibition [8] [%]
CCCCCCCCCCCCCCCCCCC(N)C(=O)N[C@H](Cc1ccccc1)C(=O)N[C@@H](CSCNC(C)=O)C(=O)N[C@H](C(=O)N[C@H](Cc1c[nH]c2ccccc12)C(=O)N[C@@H](CCCCN)C(=O)N[C@@H](CSCNC(C)=O)C(=O)N[C@H](C(N)=O)[C@@H](C)O)c1ccc(O)cc1 (some centres not stated) | 87 | 50 | 34 | 71 | – | – | – | –
C[C@@H](O)[C@H](NC(=O)C1CSSCC(NC(=O)[C@H](N)Cc2ccccc2)C(=O)N[C@@H](c2ccc(O)cc2)C(=O)NC(Cc2c[nH]c3ccccc23)C(=O)N[C@@H](CCCCN)C(=O)N1)C(N)=O (single isomer, unassigned) | 100 | 76 | 96 | 100 | 90 | 100 | 90 | –
CCCCCCCCCCCCCCCCC(N)C(=O)N[C@H](Cc1ccccc1)C(=O)N[C@@H](CSCNC(C)=O)C(=O)N[C@H](C(=O)N[C@H](Cc1c[nH]c2ccccc12)C(=O)N[C@@H](CCCCN)C(=O)N[C@@H](CSCNC(C)=O)C(=O)N[C@H](C(N)=O)[C@@H](C)O)c1ccc(O)cc1 (some centres not stated) | 88 | 20 | 60 | 93 | – | – | – | 83
CCCCCCCCC(N)C(=O)N[C@H](Cc1ccccc1)C(=O)N[C@H]1CSSC[C@@H](C(=O)N[C@H](C(N)=O)[C@@H](C)O)NC(=O)[C@H](CCCCN)NC(=O)[C@@H](Cc2c[nH]c3ccccc23)NC(=O)[C@H](c2ccc(O)cc2)NC1=O (some centres not stated) | – | – | – | – | 95 | – | 42 | –
CC(=O)NCSC[C@H](NC(=O)[C@H](N)Cc1ccccc1)C(=O)N[C@H](C(=O)N[C@H](Cc1c[nH]c2ccccc12)C(=O)N[C@@H](CCCCN)C(=O)N[C@@H](CSCNC(C)=O)C(=O)N[C@H](C(N)=O)[C@@H](C)O)c1ccc(O)cc1 | 0 | 80 | 30 | 10 | – | – | – | 34
CCCCCCCCCCC(N)C(=O)NCC(=O)NCC(=O)N[C@H](Cc1ccccc1)C(=O)N[C@H]1CSSC[C@@H](C(=O)N[C@H](C(N)=O)[C@@H](C)O)NC(=O)[C@H](CCCCN)NC(=O)[C@@H](Cc2c[nH]c3ccccc23)NC(=O)[C@H](c2ccc(O)cc2)NC1=O (some centres not stated) | 43 | 50 | 35 | 33 | – | – | – | 48
CCCCCCCCCCCCC(N)C(=O)N[C@H](Cc1ccccc1)C(=O)N[C@@H](CSCNC(C)=O)C(=O)N[C@H](C(=O)N[C@H](Cc1c[nH]c2ccccc12)C(=O)N[C@@H](CCCCN)C(=O)N[C@@H](CSCNC(C)=O)C(=O)N[C@H](C(=O)NC1OC(C(N)=O)C(O)C(O)C1O)[C@@H](C)O)c1ccc(O)cc1 (some centres not stated) | 17 | 18 | 2 | 23 | – | – | – | 10
CCCCCCCCC(NC(=O)[C@@H](NC(=O)[C@H](CSCNC(C)=O)NC(=O)[C@H](CCCCN)NC(=O)[C@@H](Cc1c[nH]c2ccccc12)NC(=O)[C@@H](NC(=O)[C@H](CSCNC(C)=O)NC(=O)[C@H](N)Cc1ccccc1)c1ccc(O)cc1)[C@@H](C)O)C(=O)NCC(=O)O (some centres not stated) | 90 | 93 | 97 | 92 | – | – | – | 76
CCCCCCCCC(N)C(=O)NC(CCCCCCCC)C(=O)N[C@H](Cc1ccccc1)C(=O)N[C@@H](CSCNC(C)=O)C(=O)N[C@H](C(=O)N[C@H](Cc1c[nH]c2ccccc12)C(=O)N[C@@H](CCCCN)C(=O)N[C@@H](CSCNC(C)=O)C(=O)N[C@H](C(N)=O)[C@@H](C)O)c1ccc(O)cc1 (some centres not stated) | 95 | 60 | 68 | 96 | – | – | – | –
CCCCCCCCCCC(N)C(=O)N[C@H](Cc1ccccc1)C(=O)N[C@@H](CSCNC(C)=O)C(=O)N[C@H](C(=O)N[C@H](Cc1c[nH]c2ccccc12)C(=O)N[C@@H](CCCCN)C(=O)N[C@@H](CSCNC(C)=O)C(=O)N[C@H](C(=O)NC1OC(C(N)=O)C(O)C(O)C1O)[C@@H](C)O)c1ccc(O)cc1 (some centres not stated) | 29 | 36 | 80 | 19 | – | – | – | 50
CCCCCCCCCCCCC(N[C@H](Cc1ccccc1)C(=O)N[C@@H](CSCNC(C)=O)C(=O)N[C@H](C(=O)N[C@H](Cc1c[nH]c2ccccc12)C(=O)N[C@@H](CCCCN)C(=O)N[C@@H](CSCNC(C)=O)C(=O)N[C@H](C(N)=O)[C@@H](C)O)c1ccc(O)cc1)C(=O)NC1OC(O)C(O)C(O)C1O (some centres not stated) | 50 | 39 | 62 | 61 | – | – | – | 32
CCCCCCCCCCC(N)C(=O)N[C@H](Cc1ccccc1)C(=O)N[C@H]1CSSC[C@@H](C(=O)N[C@H](C(N)=O)[C@@H](C)O)NC(=O)[C@H](CCCCN)NC(=O)[C@@H](Cc2c[nH]c3ccccc23)NC(=O)[C@H](c2ccc(O)cc2)NC1=O (some centres not stated) | – | – | – | – | 65 | – | 5 | –
CC(=O)NCSC[C@H](NC(=O)[C@H](N)Cc1ccccc1)C(=O)N[C@H](C(=O)N[C@H](Cc1c[nH]c2ccccc12)C(=O)N[C@@H](CCCCN)C(=O)N[C@@H](CSCNC(C)=O)C(=O)N[C@H](C(=O)NC1OC(C(N)=O)C(O)C(O)C1O)[C@@H](C)O)c1ccc(O)cc1 (some centres not stated) | 90 | 85 | 88 | 93 | – | – | – | 90
CCCCCCCCCCCCC(NC(=O)CCC(=O)NC1OC(O)C(O)C(O)C1O)C(=O)N[C@H](Cc1ccccc1)C(=O)N[C@H]1CSSC[C@@H](C(=O)N[C@H](C(N)=O)[C@@H](C)O)NC(=O)[C@H](CCCCN)NC(=O)[C@@H](Cc2c[nH]c3ccccc23)NC(=O)[C@H](c2ccc(O)cc2)NC1=O (some centres not stated) | – | 30 | 100 | – | – | – | 55 | –
